Source: ChEMBL document CHEMBL1146453, “Insecticidal sesquiterpene pyridine alkaloids from Maytenus chiapensis” (J Nat Prod, 2004)
≈ marks a conversion by molar mass, not a printed value. Calls of active or inactive are those of the source. The calls are words filed in the database; no cut-off is given here.

What was measured:
[1] = Cytotoxicity against CHO cells by MTT assay; format: cell-based, Cricetulus griseus; details: chinese hamster, read-out: LD50 (the source's name)
In short: (§1)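 Sf9 cells (S. frugiperda pupal ovarian tissue) and CHO cells were cultured and scored for viability by an adapted MTT colorimetric assay. LD50, the dose giving 50% viability, was calculated for active compounds.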

Myzus persicae = assay: Antifeedant activity against Myzus persicae; format: functional, organism-based
In short: (§2)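 Choice feeding test on sixth-instar S. littoralis larvae and apterous adult M. persicae. Larvae reared on artificial diet, aphids on bell pepper plants, both at 22 ± 1 °C, >70% RH, 16:8 h L:D. Read-out is percent feeding inhibition (larvae) or settling inhibition (aphids). Actives above 50% went to dose–response, with EC50 taken from linear regression of %FR or %SI on log dose.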

Spodoptera littoralis [2] = assay: Antifeedant activity against Spodoptera littoralis L6 larvae assessed as nutritional consumption relative to control; format: functional; set-up: concentration or dose not given beside the values
In short: (§3)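 Sixth-instar S. littoralis larvae reared on artificial diet at 22 ± 1 °C, >70% RH, 16:8 h L:D, dosed orally. Food consumption and biomass gain were recorded. Post-ingestive effects were tested by ANCOVA of biomass gain with food consumption as covariate.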

[3] = Cytotoxicity against Spodoptera frugiperda Sf9 cells by MTT assay; format: cell-based; details: read-out: LD50 (the source's name); in short: as §1
Spodoptera littoralis [4] = assay: Antifeedant activity against Spodoptera littoralis L6 larvae assessed as biomass gain relative to control; format: functional; set-up: concentration or dose not given beside the values; in short: as §3
Spodoptera littoralis [5] = assay: Antifeedant activity against Spodoptera littoralis L6 larvae treated orally; format: functional, organism-based; in short: as §3
Spodoptera littoralis [6] = assay: Antifeedant activity against Spodoptera littoralis L6 larvae; format: functional, organism-based; in short: as §2

| Compound | CC50 [1] | Activity (Myzus persicae) | Activity (Spodoptera littoralis [2]) | CC50 [3] | Activity (Spodoptera littoralis [4]) | Activity (Spodoptera littoralis [5]) | EC50 (Spodoptera littoralis [6]) |
| --- | --- | --- | --- | --- | --- | --- | --- |
| CC(=O)OC[C@]12[C@H](OC(C)=O)C(=O)[C@@H]3[C@@H](OC(C)=O)[C@@]14O[C@@]3(C)COC(=O)c1cccnc1CCC(C)(O)C(=O)O[C@@H]([C@H](OC(=O)c1ccccc1)[C@@H]2OC(=O)c1ccccc1)[C@]4(C)O (some centres not stated) | > 100 µg/mL | inactive | 92% | 78.7 µg/mL (≈ 87.2 µM) | 93% | inactive | 6.6 ×10⁻² ug/cm2 |
| CC(=O)OC[C@]12[C@H](OC(C)=O)[C@H](OC(C)=O)[C@@H]3[C@@H](OC(C)=O)[C@@]14O[C@@]3(C)COC(=O)c1cccnc1CCC(C)(O)C(=O)O[C@@H]([C@H](OC(C)=O)[C@@H]2OC(C)=O)[C@]4(C)O (some centres not stated) [ALATUSININE] | > 100 µg/mL | inactive | 125% | 73.2 µg/mL (≈ 89.1 µM) | 111% | inactive | 1.6 ×10⁻⁴ ug/cm2 |
| CC(=O)OC[C@]12[C@H](OC(C)=O)C(=O)[C@@H]3[C@@H](OC(C)=O)[C@@]14O[C@@]3(C)COC(=O)c1cccnc1CCC(C)(O)C(=O)O[C@@H]([C@H](OC(=O)c1ccccc1)[C@@H]2OC(C)=O)[C@]4(C)O (some centres not stated) [ALATAMINE] | > 100 µg/mL | inactive | 117% | > 100 µg/mL | 118% | inactive | 5.2 ×10⁻³ ug/cm2 |
| CC(=O)OC[C@]12[C@H](OC(C)=O)[C@H](OC(C)=O)[C@@H]3[C@@H](OC(C)=O)[C@@]14O[C@@]3(C)COC(=O)c1cccnc1C(C)C(C)C(=O)O[C@@H]([C@H](OC(C)=O)[C@@H]2OC(C)=O)[C@]4(C)O (some centres not stated) [EUONYMINE] | > 100 µg/mL | inactive | 102% | 49.6 µg/mL (≈ 61.6 µM) | 105% |  | > 50 microg/cm2 |
| CC(=O)OC[C@]12[C@H](OC(C)=O)[C@H](OC(C)=O)[C@@H]3[C@@H](OC(C)=O)[C@@]14O[C@@]3(C)COC(=O)c1cccnc1CCC(C)C(=O)O[C@@H]([C@H](OC(C)=O)[C@@H]2OC(C)=O)[C@]4(C)O (some centres not stated) [EUONINE] | > 100 µg/mL | inactive | 111% | 48.4 µg/mL (≈ 60 µM) | 98% | inactive | 1.8 ×10⁻⁴ ug/cm2 |
| CC(=O)OC[C@]12[C@H](OC(C)=O)[C@H](OC(C)=O)[C@@H]3[C@@H](OC(C)=O)[C@@]14O[C@@]3(C)COC(=O)c1cccnc1CCC(C)(O)C(=O)O[C@@H]([C@H](OC(=O)c1ccccc1)[C@@H]2OC(C)=O)[C@]4(C)O (some centres not stated) [WILFORDINE] | > 100 µg/mL | inactive | 109% | 86.2 µg/mL (≈ 97.6 µM) | 93% | inactive | 2.3 ×10⁻⁴ ug/cm2 |
| CC(=O)OC[C@]12[C@H](OC(C)=O)[C@H](OC(C)=O)[C@@H]3[C@@H](OC(C)=O)[C@@]14O[C@@]3(C)COC(=O)c1cccnc1C(C)C(C)C(=O)O[C@@H]([C@H](OC(C)=O)[C@@H]2OC(=O)c1ccccc1)[C@]4(C)O (some centres not stated) [MAYTEINE] | > 100 µg/mL | inactive | 146% | > 100 µg/mL | 112% |  | > 50 microg/cm2 |
| CC(=O)OC[C@]12[C@H](OC(C)=O)[C@H](OC(C)=O)[C@@H]3[C@@H](OC(C)=O)[C@@]14O[C@@]3(C)COC(=O)c1cccnc1C(C)C(C)C(=O)O[C@@H]([C@H](O)[C@@H]2OC(=O)c1ccccc1)[C@]4(C)O (some centres not stated) [EBENIFOLINE E I] | > 100 µg/mL | inactive | 81% | 78.8 µg/mL (≈ 95.4 µM) | 83% | inactive | 0.72 microg/cm2 |
| CC(=O)OC[C@]12[C@H](OC(C)=O)[C@H](OC(C)=O)[C@@H]3[C@@H](OC(C)=O)[C@@]14O[C@@]3(C)COC(=O)c1cccnc1CCC(C)(O)C(=O)O[C@@H]([C@H](OC(=O)c1ccccc1)[C@@H]2OC(=O)c1ccccc1)[C@]4(C)O (some centres not stated) | > 100 µg/mL | inactive | 87% | > 100 µg/mL | 96% | inactive | 3.9 ×10⁻² ug/cm2 |
| CC(=O)OC[C@]12[C@H](OC(C)=O)[C@H](OC(C)=O)[C@@H]3[C@@H](OC(C)=O)[C@@]14O[C@@]3(C)COC(=O)c1cccnc1C(C)C(C)C(=O)O[C@@H]([C@H](O)[C@@H]2OC(C)=O)[C@]4(C)O (some centres not stated) | > 100 µg/mL | inactive | 94% | 57.5 µg/mL (≈ 75.3 µM) | 101% |  | > 50 microg/cm2 |
